Target: Human immunodeficiency virus type 1 protease (Human immunodeficiency virus 1, UniProt Q72874)
Test: HIV-1 protease inhibition.
Method in brief: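 Affinity-purified HIV-1 protease (1.5 nM final) with 40 µM peptide substrate His-Lys-Ala-Arg-Val-Leu-(p-NO2-Phe)-Glu-Ala-Nle-Ser-NH2 and 1.0% DMSO. Buffer: 80 mM MES, 160 mM NaCl, 1.0 mM DTT, 1.0 mM EDTA, 0.1% PEG 8000, pH 6.2. Incubated 60 min at 37 °C, then quenched with TFA (2% final). Products separated by reverse-phase HPLC and read at 220 nm. Percent control derived from % conversion with vs without inhibitor; IC50 then determined.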

IC50 [nM] | Compound
1.3 | Cc1cc(SC2C(=O)CC(CCc3cscn3)(C(C)C)OC2=O)c(C(C)(C)C)cc1CO (centres undefined) [3-(2-tert-Butyl-4-hydroxymethyl-5-methyl-phenylsulfanyl)-4-hydroxy-6-isopropyl-6-(2-thiazol-4-yl-ethyl)-5,6-dihydro-pyran-2-one]
14 | Cc1cc(SC2C(=O)CC(CCc3nc(C(C)C)cs3)(C(C)C)OC2=O)c(C(C)(C)C)cc1CO (centres undefined) [3-(2-tert-Butyl-4-hydroxymethyl-5-methyl-phenylsulfanyl)-4-hydroxy-6-isopropyl-6-[2-(4-isopropyl-thiazol-2-yl)-ethyl]-5,6-dihydro-pyran-2-one]
1.3 | Cc1cc(SC2C(=O)CC(CCc3ncsc3C)(C(C)C)OC2=O)c(C(C)(C)C)cc1CO (centres undefined) [3-(2-tert-Butyl-4-hydroxymethyl-5-methyl-phenylsulfanyl)-4-hydroxy-6-isopropyl-6-[2-(5-methyl-thiazol-4-yl)-ethyl]-5,6-dihydro-pyran-2-one]
14 | Cc1cc(SC2C(=O)CC(CCc3ccsc3CO)(C(C)C)OC2=O)c(C(C)(C)C)cc1CO (centres undefined) [3-(2-tert-Butyl-4-hydroxymethyl-5-methyl-phenylsulfanyl)-4-hydroxy-6-[2-(2-hydroxymethyl-thiophen-3-yl)-ethyl]-6-isopropyl-5,6-dihydro-pyran-2-one]
